In the library only some 2% were active in any assay of this set; here they are far more common.
VIM-2 inh: inhibitors of Pseudomonas aeruginosa VIM-2 metallo-beta-lactamase | purified VIM-2, nitrocefin hydrolysis, epi-absorbance fluorescence | inhibition, % at 5.6 µM | 0.89% of 290,000 active;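 active means inhibition above the mean of all tested compounds plus 3 SD, cutoff set per screening run, cut at about 7.5% in these data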;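 further: red hydrolysis product quenches plate fluorescence so inhibitors raise well fluorescence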
HKDC1 inh: blocks human hexokinase HKDC1 activity | inhibition, % at 20 µM | 0.16% of 340,000 active | recombinant HKDC1, G6PDH/diaphorase resazurin coupled fluorescence;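 active means inhibition above about 35% when tested at 20 µM, limit read from the data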
Target sequence (Q2TB90 whole entry, looked up): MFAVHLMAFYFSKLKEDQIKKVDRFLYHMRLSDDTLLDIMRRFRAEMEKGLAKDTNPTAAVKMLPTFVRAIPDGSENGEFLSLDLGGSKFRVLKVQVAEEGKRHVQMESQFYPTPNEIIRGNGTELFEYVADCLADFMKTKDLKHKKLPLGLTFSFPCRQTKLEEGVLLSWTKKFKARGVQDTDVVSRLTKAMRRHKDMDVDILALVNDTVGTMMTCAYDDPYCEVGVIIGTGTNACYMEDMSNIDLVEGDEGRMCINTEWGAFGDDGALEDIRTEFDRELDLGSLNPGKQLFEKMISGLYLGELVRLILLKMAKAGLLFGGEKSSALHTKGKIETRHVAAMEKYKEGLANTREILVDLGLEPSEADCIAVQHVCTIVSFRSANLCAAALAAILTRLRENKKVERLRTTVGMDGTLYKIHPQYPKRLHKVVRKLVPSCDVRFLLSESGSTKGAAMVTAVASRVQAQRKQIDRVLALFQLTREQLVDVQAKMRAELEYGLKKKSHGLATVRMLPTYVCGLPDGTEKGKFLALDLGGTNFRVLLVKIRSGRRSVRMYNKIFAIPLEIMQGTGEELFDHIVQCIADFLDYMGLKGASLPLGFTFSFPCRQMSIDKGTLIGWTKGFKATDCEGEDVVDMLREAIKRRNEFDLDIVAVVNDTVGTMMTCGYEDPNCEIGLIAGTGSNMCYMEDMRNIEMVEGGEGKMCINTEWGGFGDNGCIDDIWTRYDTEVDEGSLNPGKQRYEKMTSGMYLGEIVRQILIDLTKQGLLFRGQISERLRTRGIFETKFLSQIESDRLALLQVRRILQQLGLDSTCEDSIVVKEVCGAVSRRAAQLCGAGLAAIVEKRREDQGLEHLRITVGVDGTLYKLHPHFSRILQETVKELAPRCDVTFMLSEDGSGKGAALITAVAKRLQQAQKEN
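Test system: recombinant HKDC1 (HK5) hexokinase enzyme, produced in-house / Doses: 20 µM test compound, 1% DMSO / Timing: 90 min, room temperature / Detection: G6PDH/diaphorase-coupled fluorescence, 1 mM NADP, 100 µM resazurin, 525/613 nm / Control set: DMSO wells with and without enzyme mix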
beta cell repl: induces beta-cell replication in MIN6 cells | MIN6 cells proliferation, ATPlite luminescence, 48 h; cells starved in 0.2% serum; 100% = growth in 10% serum | 0.29% of 330,000 active | proliferation, % at 10 µM | AID 2380;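 active means compounds whose signal lies at least 3.5 SD above the mean of all wells on their plate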
PvdQ acylase: blocks Pseudomonas aeruginosa PvdQ acylase activity; purified PvdQ acylase, fluorescence plate reader; inhibition, % at 10 µM; 0.063% of 340,000 active; AID 488965; in the data active means inhibition above about 30%, passing the limit was not always enough
ATG4B inhibitor: ATG4B (human) cysteine protease inhibition; AID 504462; Q9Y4P1; 0.51% of 340,000 active; ATG4B cleavage of LC3-PLA2, NBD-HPC fluorescence, 1 h; inhibition, % at 8.33 µM; in the data active means inhibition above about 40%
IMP-1 inh: blocks Pseudomonas aeruginosa IMP-1 metallo-beta-lactamase | AID 1556 | inhibition, % at 5.6 µM | purified IMP-1, nitrocefin hydrolysis, epi-absorbance fluorescence | 0.45% of 290,000 active;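 active means inhibition above the mean plus 3 SD of all compounds in the same screening run, cut at about 4.5% in these data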
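Assay system: purified recombinant IMP-1 beta-lactamase. Input: IMP-1 0.2 nM before substrate addition. Buffer or medium: Zinc- and detergent-supplemented HEPES buffer, pH 7.1. Schedule: 25 °C, 15 min preincubation, 25 min reaction. Signal: Epi-absorbance fluorescence, 480 nm excitation, 530 nm emission. Evaluation: percent inhibition from optical density relative to buffer-blank wells.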
Large screens that a line does not name were inactive.

COCC(=O)N1CCCC(N(C)CCc2ccc(OC)c(OC)c2)C1 (stereo not drawn)	IMP-1 inh 8.0
CCCc1cc(NCCCO)n2c(nc3ccccc32)c1C#N	VIM-2 inh 10 (no result: PvdQ acylase)
Cc1c(C)c2ccc(OCC(=O)NC3CCN(Cc4ccccc4)CC3)cc2oc1=O	VIM-2 inh 12.0
Cc1ccccc1OCC(=O)Nc1ccccc1N1CCCCC1	none
COc1cc(N)c(Cl)cc1C(=O)OCC(=O)NCC1CCCO1 (stereo not drawn)	none (no result: VIM-2 inh, IMP-1 inh)
N#CC(c1cccc(Cl)c1)c1ncc(C(F)(F)F)cc1Cl (stereo not drawn)	PvdQ acylase 52
CCCOC(=O)c1cc(-c2ccc(/C=C3/C(=O)N(C)C(=O)C(C#N)=C3C)o2)ccc1Cl	none
COc1ccc(N(C)S(=O)(=O)c2cccc(C(=O)NCC(c3cccs3)N(C)C)c2)cc1 (stereo not drawn)	none (no result: VIM-2 inh, IMP-1 inh)
O=C(/C=C/c1cccs1)c1cc(Cl)ccc1O	PvdQ acylase 77
CCc1nnc(N2CCN(c3ncnc4c3oc3ccccc34)CC2)s1	VIM-2 inh 12 (no result: beta cell repl)
COc1cccc2c1C(=O)c1c(O)c3c(c(O)c1C2=O)C[C@@](O)(C(C)=O)C[C@@H]3O[C@H]1C[C@H](N)[C@H](O)[C@H](C)O1	VIM-2 inh 19 (no result: beta cell repl)
Cc1ccc(Nc2ncnc3ccccc23)cc1	none
CCCCc1ccc(NC(=S)NCc2ccccc2OC)cc1	none
O=C1C2CC=CCC2C(=O)N1c1ccc(NCCc2cccc(F)c2)c([N+](=O)[O-])c1 (stereo not drawn)	none
Nc1c(C(=O)Nc2cccc(F)c2)nnn1-c1ccc2c(c1)OCCO2	IMP-1 inh 18
C=C(C)CSc1nnc([C@@H](NC(=O)OC(C)(C)C)C(C)CC)o1 (stereo partly drawn)	none
OCCC1CN(Cc2nc3ccccc3s2)CCN1CCc1ccccc1 (stereo not drawn)	none
Cc1ccc(N=c2c([N+](=O)[O-])nn(-c3ccc(Cl)cc3)n2O)cc1C	IMP-1 inh 12
C#CCOCCOCCOCCNc1nc(N2CCN(C(=O)CCCCCCCCCCNC(=O)[C@@H](CCSC)n3cc(CCO)nn3)CC2)nc(N2CCN(C(=O)CCCCCCCCCCNC(=O)[C@H]([C@@H](C)CC)n3cc(CCCCCN)nn3)CC2)n1	ATG4B inhibitor 45 (no result: VIM-2 inh, PvdQ acylase, IMP-1 inh)
Cn1nc(-c2ccc(C(=O)N3CCN(Cc4ccccc4)CC3)cc2)c2ccccc2c1=O	VIM-2 inh 11
O=C1OC(c2ccccc2)c2ccc3ccccc3c21 (stereo not drawn)	VIM-2 inh 9.5
CC(/C=C1\SC(=S)N(CCC(=O)Nc2ccc(O)cc2)C1=O)=C\c1ccccc1	none
COc1ccc(Nc2nc(-c3ccncc3)nc3ccccc23)cc1	VIM-2 inh 11
CCSc1ccc(-c2cccc([N+](=O)[O-])c2)nn1	PvdQ acylase 48
O=C1CCN(S(=O)(=O)c2ccc(Cl)cc2)N1	none
Cc1cc(=O)[nH]c(-n2[nH]c3c(c2=O)CCCC3)n1	IMP-1 inh 14
COc1cccc(CCN2CCC(CNS(=O)(=O)c3cc(-c4cc(C)no4)ccc3C)CC2)c1	none
COc1ccc(-c2c(C#N)c(N)nc3c2CCC3)cc1	none
Cc1ccc(NC(=O)c2c(Cl)nc3ccccn23)cc1	none
Cc1cc2cc(CCNC(=O)CCc3ccccc3)c(=O)[nH]c2cc1C	none
CN(C)c1ccc(/C=C/C(=O)c2ccccc2O)cc1	IMP-1 inh 6.0
O=C(C#Cc1ccccc1)c1cccc([N+](=O)[O-])c1	HKDC1 inh 37.0
NCCNC(=O)c1ncsc1-c1cccc(F)c1	none (no result: VIM-2 inh, IMP-1 inh)
O=C(c1ccccc1Br)N1CCN(c2ccc([N+](=O)[O-])c(N3CCOCC3)c2)CC1	none
CCN(CC)c1ncnc2scc(C3COc4ccccc4O3)c12 (stereo not drawn)	none
CN1CCN(C(=O)c2ccc3c(Cl)c4c(nc3c2)CCCC4)CC1	VIM-2 inh 11
C(=C\c1nnc(-c2cccs2)o1)/c1ccccc1	PvdQ acylase 38
O=C(CN1CCC(n2cnc3cc(F)ccc32)CC1)Nc1ccccc1Br	VIM-2 inh 9.8
CN(C)c1ccc(N=Nc2ccc(S(N)(=O)=O)cc2)cc1	IMP-1 inh 9.1
CC(O)CNCCCOc1ccc(Cl)cc1C(C)(C)C (stereo not drawn)	none
CCn1cc(C(=O)OCc2ccc(F)cc2)c(=O)c2ccc(C)nc21	none
CCOC(=O)N/N=C/c1cn(CCCOc2ccccc2)c2ccccc12	none
CCOc1ccc(/C(O)=C2/C(=O)C(=O)N(c3nc(C)c(C)s3)C2c2ccco2)cc1 (stereo not drawn)	IMP-1 inh 5.5
CN1CCN(c2ccc(NC(=S)NC(=O)c3cccc4c(Cl)cccc34)cc2)CC1	VIM-2 inh 8.3
C#CCOCCOCCOCCNc1nc(N2CCN(C(=O)[C@H]([C@@H](C)CC)n3cc([C@@H](N)CC(C)C)nn3)CC2)nc(N2CCN(C(=O)[C@H](Cc3cc4ccccc4[nH]3)n3cc([C@@H](N)CC(C)C)nn3)CC2)n1	none (no result: VIM-2 inh, HKDC1 inh, PvdQ acylase, ATG4B inhibitor, IMP-1 inh)
C/C(=N/NC(=O)CCC(=O)Nc1cccc(Cl)c1)c1ccc(C)cc1	none
COC(=O)c1c(NC(=O)Cc2cccs2)sc2c1CCCC2	IMP-1 inh 4.5
CCN1CCN(C(=O)c2ccc3c(Cl)c4c(nc3c2)CCCC4)CC1	VIM-2 inh 8.2
Cc1ccc(NC(=O)CC2OC(=O)c3ccccc32)cc1S(=O)(=O)N1CCCCCC1 (stereo not drawn)	none (no result: VIM-2 inh, IMP-1 inh)
COc1ccc(Nc2c3c(nc4ccccc24)CCC3)cc1	none
COc1cc(NC(=O)Nc2ccccc2OC)c(OC)cc1NC(=O)CN1CCCCC1	IMP-1 inh 4.7
Cc1ccc(S(=O)(=O)N2CCN(CC(=O)Nc3ccccc3C(=O)NC3CC3)CC2)cc1	none (no result: VIM-2 inh, IMP-1 inh)
CN(C)c1ccc(/C=C/C(=O)c2cccnc2)cc1	IMP-1 inh 7.8
O=C(CCC(=O)c1cccs1)c1cccs1	IMP-1 inh 4.6
Cc1onc(-c2ccccc2)c1C(=O)OCC(=O)NC(C)c1ccc(Cl)cc1 (stereo not drawn)	none (no result: VIM-2 inh, IMP-1 inh)
c1ccc(-c2nc(N3CCOCC3)c3ccccc3n2)nc1	none
COc1ccc2noc3c2c1C(=O)c1ccccc1-3	none (no result: VIM-2 inh, IMP-1 inh)
CC(C)CC1NC(=O)N(CC(=O)N(C)C2CCCCC2)C1=O (stereo not drawn)	none (no result: VIM-2 inh, IMP-1 inh)
O=C(O)CCCN1C(=O)/C(=C\C(Cl)=C\c2ccccc2)SC1=S	HKDC1 inh 44 (no result: beta cell repl)
O=C(Nc1cccnc1)/C(N=Nc1cccnc1)=C(\O)c1ccccc1	VIM-2 inh 10
CC1(C)CCCC2=C1CC1C(=O)N(O)C(=O)C1C2 (stereo not drawn)	none
O=C1/C(=C/c2ccc(N3CCOCC3)o2)SC(=Nc2ccccc2)N1CCc1c[nH]c2ccccc12	none
O=C(NCCNC(=O)c1ccccc1Br)c1cccnc1	none
CC(C)n1c(-c2ccccc2F)n[nH]c1=S	IMP-1 inh 5.0

Assay outcomes as filed in PubChem BioAssay.
